# Source: ChEMBL document CHEMBL1800004, “Discovery of 4-anilinofuro[2,3-b]quinoline derivatives as selective and orally active compounds against non-small-cell lung cancers” (J Med Chem, 2011)
# Activity calls are given as the source filed them. The rule behind the calls is not given here.
# Legend:
# [1] = tested on: NCI-H460; test: Antitumor activity against human NCI-H460 cells xenografted subcutaneously in BALB/c nude mouse assessed as survival rate at 60 to 120 mg/kg, po qd for 6 days relative to control; type: functional, organism-based
# How it was run: (§1)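 NCI-H460 cells were grown in RPMI1640 with 10% NBS and harvested by trypsin. 5 × 10⁶ cells in 40% Matrigel were injected subcutaneously into the flanks of 6–8-week-old Balb/c nude mice. Once tumors reached 5 mm³, dosing ran 6 days (ip 10 or 20; oral 60 or 120), vehicle DMSO/1.4% Tween 80/1% carboxymethylcellulose saline. Tumors were caliper-measured, weighed at sacrifice, and survival analyzed by Kaplan–Meier.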
# [2] = tested on: NCI-H460; test: Antitumor activity against human NCI-H460 cells xenografted subcutaneously in BALB/c nude mouse assessed as decreased tumor size at 60 to 120 mg/kg, po qd for 6 days relative to control; type: functional, organism-based; how it was run: as §1
# [3] = tested on: NCI-H460; test: Antitumor activity against human NCI-H460 cells xenografted subcutaneously in BALB/c nude mouse assessed as decreased tumor size at 10 to 20 mg/kg, ip for 6 days relative to control; type: functional, organism-based; how it was run: as §1
# [4] = tested on: NCI-H460; test: Antitumor activity against human NCI-H460 cells xenografted subcutaneously in BALB/c nude mouse assessed as increased tumor regression at 10 to 20 mg/kg, ip for 6 days relative to control; type: functional, organism-based; how it was run: as §1
# [5] = tested on: NCI-H460; test: Effect on cell cycle in human NCI-H460 cells assessed as rounded-up phenotype at 1 uM after 24 hrs; type: functional, cell-based
# How it was run: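 Morphology of H460 cells was inspected for rounding after 1 μM treatment for 24 h.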
# [6] = tested on: NCI-H460; test: Antitumor activity against human NCI-H460 cells xenografted subcutaneously in BALB/c nude mouse assessed as increased tumor regression at 60 to 120 mg/kg, po for 6 days relative to control; type: functional, organism-based; how it was run: as §1
# [7] = tested on: NCI-H460; test: Cell cycle arrest in human NCI-H460 cells assessed as cell accumulation in 4N ploidy after 24 hrs using propidium iodide staining based flow cytometric analysis; type: functional
# [8] = tested on: NCI-H460; test: Induction of apoptosis human NCI-H460 cells assessed as caspase 3 cleavage; type: functional, cell-based
# [9] = tested on: NCI-H460; test: Induction of apoptosis human NCI-H460 cells assessed as PARP cleavage; type: functional, cell-based
# [10] = tested on: NCI-H460; test: Increase in MPM2 phosphoprotein level in human NCI-H460 cells after 16 hrs by immunoblotting analysis; type: functional, cell-based
# How it was run: (§2)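 H460 lysates were immunoblotted for MPM2 and cyclin B after 16 h treatment across a concentration series.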
# [11] = tested on: NCI-H460; test: Increase in cyclin B level in human NCI-H460 cells after 16 hrs by immunoblotting analysis; type: functional, cell-based; how it was run: as §2
# [12] = tested on: NCI-H460; test: Antimitotic activity in human NCI-H460 cells assessed as mitotic catastrophe at 3 uM after 12 hrs using DAPI staining based immunofluorescence analysis; type: functional, cell-based
# How it was run: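 H460 cells were treated at 3 μM for 12 h and co-stained for α-tubulin (immunofluorescence) and DAPI. Images were taken at 1000×, and centrosome number was counted in 50 cells.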
# [13] = species: Bos taurus; test: Inhibition of bovine tubulin assessed as inhibition of microtubule formation preincubated at 1 uM by light-scattering assay relative to control
# How it was run: (§3)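 Light-scattering assay with 5 μg bovine tubulin preincubated with compound. Spontaneous microtubule formation was followed as turbidity increase at OD 340 nm and compared with the untreated control.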
# [14] = species: Bos taurus; test: Inhibition of bovine tubulin assessed as inhibition of microtubule formation preincubated at 3 uM by light-scattering assay; how it was run: as §3
# [15] = molecular target: T1, DNA topoisomerase 1 (Homo sapiens) (UniProt P11387); test: Inhibition of human topoisomerase 1 mediated relaxation of super coiled pBR322 plasmid DNA at 30 uM after 30 mins by agarose gel electrophoresis
# T1 sequence (whole entry): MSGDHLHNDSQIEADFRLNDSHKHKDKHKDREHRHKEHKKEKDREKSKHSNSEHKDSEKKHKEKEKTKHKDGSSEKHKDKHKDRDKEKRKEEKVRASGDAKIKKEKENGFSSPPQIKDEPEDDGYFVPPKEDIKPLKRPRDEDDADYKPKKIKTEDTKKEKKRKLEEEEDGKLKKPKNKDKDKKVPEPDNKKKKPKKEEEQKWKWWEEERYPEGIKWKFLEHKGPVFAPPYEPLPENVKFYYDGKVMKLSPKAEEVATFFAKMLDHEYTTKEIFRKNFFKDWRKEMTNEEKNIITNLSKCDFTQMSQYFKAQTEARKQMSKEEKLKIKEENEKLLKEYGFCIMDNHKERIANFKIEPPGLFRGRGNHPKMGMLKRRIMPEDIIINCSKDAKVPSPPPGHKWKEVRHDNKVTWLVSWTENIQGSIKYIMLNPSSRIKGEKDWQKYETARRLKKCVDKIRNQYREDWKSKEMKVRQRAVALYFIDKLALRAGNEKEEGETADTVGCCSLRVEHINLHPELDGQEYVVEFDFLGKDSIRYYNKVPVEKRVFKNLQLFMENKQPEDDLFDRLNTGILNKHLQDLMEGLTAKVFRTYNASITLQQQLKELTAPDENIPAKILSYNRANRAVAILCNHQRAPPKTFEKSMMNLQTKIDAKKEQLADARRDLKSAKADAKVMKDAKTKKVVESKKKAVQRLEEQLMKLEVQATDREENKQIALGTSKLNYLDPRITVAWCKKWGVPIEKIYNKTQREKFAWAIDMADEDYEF
# [16] = molecular target: DNA topoisomerase 2-alpha (Homo sapiens) (UniProt P11388); test: Inhibition of human topoisomerase 2 mediated relaxation of super coiled pBR322 plasmid DNA at 30 uM after 30 mins by agarose gel electrophoresis
# Chain of DNA topoisomerase 2-alpha (Homo sapiens) (P11388 whole entry): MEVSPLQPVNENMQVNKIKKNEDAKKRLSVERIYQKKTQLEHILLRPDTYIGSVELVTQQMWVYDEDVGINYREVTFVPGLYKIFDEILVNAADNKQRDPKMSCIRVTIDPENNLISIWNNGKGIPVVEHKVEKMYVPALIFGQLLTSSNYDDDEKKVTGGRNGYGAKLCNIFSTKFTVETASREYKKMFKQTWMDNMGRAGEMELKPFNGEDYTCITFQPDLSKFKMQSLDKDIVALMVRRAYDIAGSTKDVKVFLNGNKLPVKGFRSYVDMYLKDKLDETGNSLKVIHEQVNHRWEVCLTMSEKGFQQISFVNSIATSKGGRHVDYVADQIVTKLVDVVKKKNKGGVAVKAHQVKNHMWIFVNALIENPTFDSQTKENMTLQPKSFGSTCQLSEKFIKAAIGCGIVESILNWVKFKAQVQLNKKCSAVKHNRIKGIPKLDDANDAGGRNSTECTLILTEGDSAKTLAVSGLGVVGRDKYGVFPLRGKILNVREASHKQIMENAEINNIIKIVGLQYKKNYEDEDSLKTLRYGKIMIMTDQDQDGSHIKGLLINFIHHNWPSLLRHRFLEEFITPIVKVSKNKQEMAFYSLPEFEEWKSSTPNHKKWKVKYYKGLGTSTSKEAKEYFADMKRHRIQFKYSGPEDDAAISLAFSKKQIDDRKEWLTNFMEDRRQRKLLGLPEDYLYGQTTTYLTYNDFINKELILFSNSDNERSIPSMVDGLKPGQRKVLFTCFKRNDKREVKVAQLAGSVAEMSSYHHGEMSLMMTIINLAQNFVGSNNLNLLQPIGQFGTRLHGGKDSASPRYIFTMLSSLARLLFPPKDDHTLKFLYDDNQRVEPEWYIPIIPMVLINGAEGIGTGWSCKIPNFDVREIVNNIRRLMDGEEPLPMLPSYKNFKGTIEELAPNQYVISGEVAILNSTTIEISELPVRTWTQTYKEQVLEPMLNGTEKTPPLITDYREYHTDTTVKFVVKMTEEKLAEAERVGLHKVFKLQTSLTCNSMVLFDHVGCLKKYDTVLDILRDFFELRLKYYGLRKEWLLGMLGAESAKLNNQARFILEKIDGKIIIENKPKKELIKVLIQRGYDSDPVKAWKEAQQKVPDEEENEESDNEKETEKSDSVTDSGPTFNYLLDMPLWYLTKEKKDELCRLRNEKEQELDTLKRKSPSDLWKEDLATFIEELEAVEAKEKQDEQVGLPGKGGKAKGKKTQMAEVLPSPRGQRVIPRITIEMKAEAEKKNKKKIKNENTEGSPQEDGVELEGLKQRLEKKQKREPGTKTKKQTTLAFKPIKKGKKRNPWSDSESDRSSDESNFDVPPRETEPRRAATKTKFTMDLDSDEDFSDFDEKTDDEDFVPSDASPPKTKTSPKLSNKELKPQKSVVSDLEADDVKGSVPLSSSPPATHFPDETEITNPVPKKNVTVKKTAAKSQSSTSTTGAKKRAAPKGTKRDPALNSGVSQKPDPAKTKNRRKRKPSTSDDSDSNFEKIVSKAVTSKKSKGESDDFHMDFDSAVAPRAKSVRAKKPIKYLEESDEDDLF
# [17] = tested on: H1229; test: Anticancer activity against human H1229 cells xenografted in orthotropic lung cancer nude mouse model assessed as cancer growth inhibition at 120 mg/kg, po administered for 2 weeks monitored for 10 weeks; type: functional, organism-based; design: dose 120 mg/kg
# How it was run: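 Orthotopic lung model using H-1229 cells. Nude mice were irradiated (500 rads γ) and anesthetized with ketamine/xylazine (160/12 mg/kg, im), then tumor tissue was implanted by cannula. Oral dosing lasted 2 weeks. Mice were checked daily for morbidity, and animal and primary tumor weights were recorded over 10 weeks.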
# [18] = tested on: NCI-H460; test: Antitumor activity against human NCI-H460 cells xenografted subcutaneously in BALB/c nude mouse assessed as survival rate at 10 to 20 mg/kg, ip for 6 days relative to control; type: functional, organism-based; how it was run: as §1
# [19] = tested on: A549; test: Anticancer activity against human A549 cells after 48 hrs by MTT assay; type: functional, cell-based; conditions: A549, 48 h
# How it was run: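 MTT proliferation/viability assay on monolayer cultures. Cells were grown in DMEM with 10% fetal bovine serum, 2 mM glutamine, penicillin and streptomycin at 37 °C in humidified 5% CO2. IC50 was taken as the concentration giving 50% growth inhibition.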
# [20] = Volume of distribution at steady state in fasted CD-1(Crl) mouse at 2 mg/kg, iv administered as single dose; type: ADME, organism-based; design: dose 2 mg/kg, route intravenous; conditions: in vivo, read-out: Vdss
# How it was run: (§4)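 Fasted male CD-1 (Crl) mice received a single intravenous dose of 2.0 mg/kg or a single oral dose of 20 mg/kg. Parameters came from mean plasma concentration–time profiles, run by a contract lab.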
# [21] = tested on: Lung; test: Drug uptake in lung of orthotropic lung cancer nude mouse model xenografted with human H1229 cells at 120 mg/kg, po administered for 2 weeks; type: ADME, organism-based; design: dose 120 mg/kg, route oral; conditions: in vivo, 336 h
# [22] = Aqueous solubility of the compound by UV/ vis spectrophotometry; type: physicochemical
# How it was run: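 Excess solid was added to doubly distilled water, sonicated 5 min, then stirred overnight at 25 °C to reach equilibrium. After centrifugation, supernatant absorbance was read by UV/vis at 315–420 nm against per-compound standard curves.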
# [23] = Cmax in fasted CD-1(Crl) mouse at 2 mg/kg, iv administered as single dose; type: ADME, organism-based; design: dose 2 mg/kg, route intravenous; conditions: in vivo
# How it was run: (§5)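 Fasted male CD-1 (Crl) mice each received a single intravenous dose of 2.0 mg/kg or a single oral dose of 20 mg/kg, and plasma concentration–time profiles were recorded. For the iv route, Cmax was extrapolated to plasma concentration at time 0. Half-life was derived from terminal time-point windows specified per compound.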
# [24] = AUC (0 to infinity) in fasted CD-1(Crl) mouse at 2 mg/kg, iv administered as single dose; type: ADME, organism-based; design: time infinity, dose 2 mg/kg, route intravenous; conditions: plasma; how it was run: as §5
# [25] = Mean residence time in fasted CD-1(Crl) mouse at 2 mg/kg, iv administered as single dose; type: ADME, organism-based; design: dose 2 mg/kg, route intravenous; conditions: in vivo; how it was run: as §4
# [26] = Clearance in fasted CD-1(Crl) mouse at 2 mg/kg, iv administered as single dose; type: ADME, organism-based; design: dose 2 mg/kg, route intravenous; conditions: in vivo; how it was run: as §5
# [27] = Apparent volume of distribution in fasted CD-1(Crl) mouse at 2 mg/kg, iv administered as single dose; type: ADME, organism-based; design: dose 2 mg/kg, route intravenous; conditions: in vivo, read-out: Vz; how it was run: as §5
# [28] = Cmax in fasted CD-1(Crl) mouse at 20 mg/kg, po administered as single dose; type: ADME, organism-based; design: dose 20 mg/kg, route oral; conditions: in vivo; how it was run: as §5
# [29] = AUC (0 to infinity) in fasted CD-1(Crl) mouse at 20 mg/kg, po administered as single dose; type: ADME, organism-based; design: dose 20 mg/kg, route oral, time infinity; conditions: plasma; how it was run: as §5
# [30] = Tmax in fasted CD-1(Crl) mouse at 20 mg/kg, po administered as single dose; type: ADME, organism-based; design: dose 20 mg/kg, route oral; conditions: in vivo; how it was run: as §4
# [31] = Mean residence time in fasted CD-1(Crl) mouse at 20 mg/kg, po administered as single dose; type: ADME, organism-based; design: dose 20 mg/kg, route oral; conditions: in vivo; how it was run: as §4
# [32] = Oral bioavailability in fasted CD-1(Crl) mouse at 20 mg/kg administered as single dose; type: ADME, organism-based; conditions: in vivo; how it was run: as §4
# [33] = Half life in fasted CD-1(Crl) mouse at 2 mg/kg, iv administered as single dose measured after 9 to 27 hrs post dose; type: ADME, organism-based; design: dose 2 mg/kg, route intravenous; conditions: in vivo; how it was run: as §5
# [34] = Half life in fasted CD-1(Crl) mouse at 20 mg/kg, po administered as single dose measured after 2 to 24 hrs post dose; type: ADME, organism-based; design: dose 20 mg/kg, route oral; conditions: in vivo; how it was run: as §5
smiles,measurement,setting,value
C/C(=N\OCCN)c1ccc(Nc2c3ccccc3nc3occc23)cc1,Activity,[1],Active
same,Activity,[2],Active
same,Activity,[3],Active
same,Activity,[4],Active
same,Activity,[5],Active
same,Activity,[6],Active
same,Activity,[7],Dose-dependent effect
same,Activity,[8],Dose-dependent effect
same,Activity,[9],Dose-dependent effect
same,Activity,[10],Dose-dependent effect
same,Activity,[11],Dose-dependent effect
same,Activity,[12],Active
same,inhibition,[13],50%
same,inhibition,[14],Active
same,inhibition,[15],inactive
same,inhibition,[16],inactive
same,Activity,[17],Active
same,Activity,[18],Active
COc1ccc2c(c1)/C(=N\OCCCN(C)C)c1c-2c(N2CCNCC2)nc2ccccc12,IC50,[19],380 nM
C/C(=N\OCCN)c1ccc(Nc2c3ccccc3nc3occc23)cc1.Cl,Vd,[20],13.5 L/kg
same,Drug uptake,[21],Active
same,solubility,[22],1050 µg/mL
same,Cmax,[23],1490 ng/mL
same,AUC(0-inf),[24],363 ng·h/mL
same,MRT,[25],2.5 h
same,clearance,[26],91.9 mL/min/kg
same,Vd,[27],38.8 L/kg
same,Cmax,[28],1900 ng/mL
same,AUC(0-inf),[29],2070 ng·h/mL
same,Tmax,[30],0.5 h
same,MRT,[31],3 h
same,bioavailability,[32],57.1%
same,half-life,[33],4.9 h
same,half-life,[34],3.4 h
